The values that follow come from ChEMBL document CHEMBL1126683, “Synthesis and antitumor activity of isodoxorubicin analogues” (J Med Chem, 1993).

Each structure is given as a SMILES string. Values after ≈ are worked out from the molar mass of the structure shown.

Assay [1] has as its system L1210. Description: Percentage ratio of mean survival time of treated animals to untreated controls for L1210 mouse leukemia treated by 3.1 mg / kg dosed intravenously on 1,5,and 9 days. Conditions: route intravenous.
A short description of assay [2]: Evaluated for the degree of cross resistance as the ratio of degree of resistance of doxorubicin to degree of resistance of the compound. It is filed as functional. The procedure, abridged: (§1)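 Colony (stem cell) assay comparing L1210 and L1210/ADM cells under continuous exposure, with the compound mixed into the agar upper layer before plating. Cells were plated at 5×10^2 per plate and incubated 5–7 days at 37 °C. Colonies >60 μm were counted relative to untreated control, and IC50 values were taken from dose–response curves to form the resistance ratios.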

Assay [3] relates to L1210. Description: Growth inhibition of L1210 murine leukemia cells after 3 day exposure in MTT reduction assay. The settings on record: Mus musculus, L1210, 3 days. (In general: Tetrazolium dyes change colour on reduction, which living cells bring about.)
Assay [4] relates to L1210. In words: Growth inhibition of L1210/ADM murine leukemia cells after 3 day exposure in MTT assay. The settings on record: Mus musculus, L1210, 3 day.
The species entered for assay [5] is Homo sapiens. Description: Activity against internally growing human tumor A-549 tested in subrenal capsule assay. It is filed as functional. The procedure, abridged: (§2)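 Human tumors were grown intrarenally in a subrenal capsule assay. Tumor area of the treated group was scored against the control group as follows: >50%, between 10% and 50%, or <10% of control.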

The species named for assay [6] is Homo sapiens. Description: Activity against internally growing human tumor HT-29 tested in subrenal capsule assay. It is filed as functional. The procedure, abridged:
as §2

Assay [7] is filed under the species Homo sapiens. Description: Activity against internally growing human tumor LXF tested in subrenal capsule assay. It counts as functional. In a few lines: as §2
Assay [8] concerns A549. In words: Growth inhibition of A 549 cell line by MTT reduction for 3 days of incubation time. It is filed as functional, cell-based. Conditions: Homo sapiens, A549, 72 h. In a few lines: (§3)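 Exponentially growing A549 or HT29 cells were seeded at 5×10^3/mL in RPMI and exposed to graded concentrations for 72 h (37 °C, 5% CO₂), in quadruplicate wells. MTT was added at 65 h, followed by a further 7–24 h incubation. Formazan was dissolved in DMSO and read at 492 nm. Results were expressed as extinction ratio to medium-only control, and IC50 was taken as 50% growth inhibition.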

For assay [9], the species on record is Homo sapiens. In words: Activity against internally growing human tumor LXF / ADM tested in subrenal capsule assay. It counts as functional. The procedure, abridged: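 Tumors were resected at about 1/3 cm, cut into pieces of about 5 mm³, and retransplanted repeatedly until sensitivity was reduced. The subline was then tested in the subrenal capsule assay, with tumor area of the treated group scored as >50%, 10–50%, or <10% of control.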

The test system of assay [10] is L1210. In words: Growth inhibition of L1210 murine leukemia cells after 1 hr exposure in untreated control culture. It counts as functional, cell-based. Conditions: Mus musculus, L1210, 1 h. The procedure, abridged: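 L1210 cells were exposed to graded concentrations for 1 h at 37 °C, washed twice in McCoy 5A, and plated at 5×10^2 cells/plate in an agar upper layer using a modified Hamburger–Salmon method. Plates were kept 5–7 days at 37 °C in 5% CO₂, 20% O₂, 95% humidity. Colonies >60 μm were counted as % of untreated control, and IC50 was read from dose–response curves.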

In assay [11] the test system is HT-29. Description: Growth inhibition of HT 29 cell line by MTT reduction for 3 days of incubation time. It counts as functional, cell-based. Conditions: Homo sapiens, HT-29, 72 h. The procedure, abridged:
as §3

A short description of assay [12]: Evaluated for the degree of resistance as the ratio of IC50 L1210 / ADM to IC50 of L1210. It is filed as functional. The procedure, abridged: as §1
The test system of assay [13] is HT-29. Description: Growth inhibition of HT 29 cell line by MTT reduction for 7 days of incubation time. Conditions: Homo sapiens, HT-29, 168 h.
Assay [14] relates to A549. In words: cells. Conditions: Homo sapiens, A549, 168 h.

Broadly, the T/C is the ratio of treated to control. By IC50 is commonly meant the concentration that inhibits the measured activity by half.

As to `CC1O[C@@H](O[C@H]2C[C@](O)(CO)Cc3c(O)c4c(c(O)c32)C(=O)c2ccccc2C4=O)C[C@@H](O)[C@@H]1N.Cl` (stereo partly specified), the T/C was 133% in the assay on L1210 [1]; over 50% in the assay filed under Homo sapiens [5]; over 50% in the assay listed under Homo sapiens [6]; over 10% in the assay listed under Homo sapiens [7]; over 50% in the assay listed under Homo sapiens [9]. Also, in [2], the Degree of cross resistance is 24. In addition, the IC50 in the assay with L1210 [3] came to 0.009 µg/mL; with L1210 [4], 0.1 µg/mL; in the assay with A549 [8], 0.009 µg/mL; in the assay on L1210 [10] it was 0.022 µg/mL; with HT-29 [11], 0.01 µg/mL. Also, the Degree of resistance in assay [12] worked out at 11.

As to `CC1O[C@@H](O[C@H]2C[C@](O)(CO)Cc3c(O)c4c(c(O)c32)C(=O)c2ccccc2C4=O)C[C@@H](O)[C@@H]1N1CCOCC1` (stereo partly specified), the 50% inhibitory concentration (IC50) with L1210 [3] worked out at 0.15 µg/mL (≈ 0.27 µM); in the assay on A549 [8], 0.054 µg/mL (≈ 0.0972 µM); with L1210 [10] it was 0.21 µg/mL (≈ 0.378 µM); in the assay with HT-29 [11], 0.13 µg/mL (≈ 0.234 µM).

In the case of `CC1O[C@@H](O[C@H]2C[C@](O)(CO)Cc3c(O)c4c(c(O)c32)C(=O)c2ccccc2C4=O)C[C@@H](O)[C@@H]1N=[N+]=[N-]` (stereo partly specified), the IC50 in the assay with L1210 [3] was found to be 0.13 µg/mL (≈ 0.254 µM); in the assay on A549 [8], 0.24 µg/mL (≈ 0.469 µM); in the assay on L1210 [10], 0.26 µg/mL (≈ 0.508 µM); with HT-29 [11], 0.46 µg/mL (≈ 0.899 µM).

With `CC1O[C@@H](O[C@H]2C[C@](O)(CO)Cc3c(O)c4c(c(O)c32)C(=O)c2ccccc2C4=O)C[C@@H](O)[C@@H]1NC(=O)C(F)(F)F` (stereo partly specified), the IC50 in the assay with L1210 [3] was 0.015 µg/mL (≈ 0.0258 µM); in the assay with A549 [8], 0.011 µg/mL (≈ 0.0189 µM); in the assay on L1210 [10] it was 0.0064 µg/mL (≈ 0.011 µM); in the assay on HT-29 [11], 0.026 µg/mL (≈ 0.0447 µM).

With `COc1cccc2c1C(=O)c1c(O)c3c(c(O)c1C2=O)C[C@@](O)(C(=O)CO)C[C@@H]3O[C@H]1C[C@H](N)[C@H](O)[C@H](C)O1` [DOXORUBICIN], the IC50 with HT-29 [13] turned out to be 0.02 µg/mL (≈ 0.0368 µM); with L1210 [4], 0.9 µg/mL (≈ 1.66 µM); with A549 [14], 0.02 µg/mL (≈ 0.0368 µM); with A549 [8], 0.05 µg/mL (≈ 0.092 µM); in the assay on L1210 [10] it was 0.04 µg/mL (≈ 0.0736 µM); in the assay on HT-29 [11], 0.06 µg/mL (≈ 0.11 µM). Further, the Degree of cross resistance in assay [2] amounted to 100. For the same compound, the T/C is over 10% in the assay filed under Homo sapiens [5], over 10% in the assay filed under Homo sapiens [6], under 10% in the assay filed under Homo sapiens [7] and over 10% in the assay listed under Homo sapiens [9]. Moreover, the Degree of resistance in assay [12] was determined as 45.
